Only some compounds are listed: those with a hit (about 3% of all), similar ones and a draw of the others.
GASC-1 inh: inhibitors of GASC-1 histone demethylase, primary screen, biochemical, fluorescence, DELFIA europium; inhibition, % at 2.35 µM; 330,000 tested, 0.069% active; Lysine-specific demethylase 4C (Homo sapiens), Q9H3R0; AID 2099, 2009; GST-JMJD2C(1-420) H3K9me3 demethylation;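 active = more than half of a compound's replicate wells show inhibition beyond 50%, single wells judged on their own value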;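 also: signal counts dimethyl H3K9 product captured on neutravidin plate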
aDG glyco act: activators of alpha-DG glycosylation, primary screen, uHTS, Pro5-aDG cells, AlphaScreen. alpha-DG glycosylation AlphaScreen (IIH6); 0% Pro5, 100% B10-LARGE cell signal. activation, % at 10 µM. 360,000 tested, 0.22% active. AID 624168, 2012;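 active = activation of at least 8% versus controls, or a plate z-score of at least 8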;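 also: Pro5 are CHO cells carrying HIG-tagged alpha-DG that lacks glycosylation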
Hep lipid drop: inhibitors of hepatocyte lipid droplet formation, primary screen, imaging, high-throughput imaging, BODIPY stain. AML12 mouse hepatocytes, oleate lipid droplets. AID 1656, 2009. inhibition, % at 6.5 µM. 240,000 tested, 0.4% active;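 active = lipid droplet intensity inhibited by at least 50%, with more than 500 cells counted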
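Assay system: AML12 mouse liver cells | Compound: 6.5 µM single-point dosing | Schedule: Overnight exposure | Technique: Fluorescence imaging, 20x objective, two fields per well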
GC-A act: GC-A stimulated cGMP production enhancers – HEK293 GC-A cells, cGMP TR-FRET, EC30 ANP, primary screen | 0% at EC30 ANP, 100% saturating ANP | Atrial natriuretic peptide receptor 1 (Homo sapiens), P16066 | 370,000 tested, 0.14% active | activation, % at 10 µM; in the data active = activation above about 40%
NR3A LBD binder: binders of NR3A ligand-binding domain, primary screen, biophysical, differential scanning fluorimetry, uHTS; Tm shift relative to glycine control, % at 25 µM; 340,000 tested, 2.5% active; Glutamate receptor ionotropic, NMDA 3A (GRIN3A) ligand-binding domain; NR3A LBD differential scanning fluorimetry, Tm shift; 0% = protein alone, 100% = glycine-bound protein; AID 1259313, 2017;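 active = melting temperature shift of at least 10% of the positive control shift, at one fixed dose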
GC-B act: human GC-B receptor activators, primary screen, HEK293 GC-B cells, cGMP TR-FRET, EC30 CNP; 370,000 tested, 0.11% active; activation, % at 10 µM; AID 1920062, 2024; Atrial natriuretic peptide receptor 2 (Homo sapiens), P20594; 0% at EC30 CNP, 100% saturating CNP;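 active = activation at 10 µM reaching about 35% in either raw or pattern-adjusted values, limit read from the data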
Target sequence (P20594 whole entry, looked up): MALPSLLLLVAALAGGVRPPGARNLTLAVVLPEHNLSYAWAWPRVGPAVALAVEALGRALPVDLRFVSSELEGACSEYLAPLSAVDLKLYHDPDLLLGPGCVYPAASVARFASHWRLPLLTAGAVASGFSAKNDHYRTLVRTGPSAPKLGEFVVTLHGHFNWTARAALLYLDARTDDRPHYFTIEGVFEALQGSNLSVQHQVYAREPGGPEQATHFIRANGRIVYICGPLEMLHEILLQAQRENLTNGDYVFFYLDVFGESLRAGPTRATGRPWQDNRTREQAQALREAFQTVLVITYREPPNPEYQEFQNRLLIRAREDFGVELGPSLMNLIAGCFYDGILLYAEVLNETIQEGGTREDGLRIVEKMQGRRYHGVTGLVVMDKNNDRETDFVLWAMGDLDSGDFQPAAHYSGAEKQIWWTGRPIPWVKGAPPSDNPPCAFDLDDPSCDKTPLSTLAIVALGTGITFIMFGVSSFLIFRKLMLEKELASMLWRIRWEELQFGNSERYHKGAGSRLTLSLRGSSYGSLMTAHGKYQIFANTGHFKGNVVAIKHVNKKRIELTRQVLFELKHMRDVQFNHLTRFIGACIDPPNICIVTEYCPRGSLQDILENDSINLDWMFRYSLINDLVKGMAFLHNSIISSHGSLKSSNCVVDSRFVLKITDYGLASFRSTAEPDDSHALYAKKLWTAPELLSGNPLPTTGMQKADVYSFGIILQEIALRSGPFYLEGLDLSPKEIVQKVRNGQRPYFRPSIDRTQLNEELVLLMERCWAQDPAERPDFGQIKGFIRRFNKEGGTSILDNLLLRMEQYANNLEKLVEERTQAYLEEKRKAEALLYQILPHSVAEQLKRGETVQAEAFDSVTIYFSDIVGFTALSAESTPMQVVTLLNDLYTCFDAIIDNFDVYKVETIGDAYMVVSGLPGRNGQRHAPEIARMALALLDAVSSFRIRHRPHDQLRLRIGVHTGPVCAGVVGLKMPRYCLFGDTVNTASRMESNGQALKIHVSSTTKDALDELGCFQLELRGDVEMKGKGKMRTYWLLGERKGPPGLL
Large screens that a line does not name were inactive.

COc1cc2nc(Nc3ccc(C)c(C)c3)nc(N)c2cc1OC	NR3A LBD binder 16
Cc1[nH]c2ccccc2c1/C=N/NC(=O)c1cccc(Br)c1	NR3A LBD binder 16 (no result: Hep lipid drop, GC-A act, GC-B act)
O=c1c2ccccc2nc(-c2ccccc2)n1O	none (no result: Hep lipid drop)
COc1ccc(NC(=O)CCCNC(=O)c2ccc(Cl)cc2)cc1S(=O)(=O)N1CCOCC1	none (no result: GASC-1 inh, Hep lipid drop)
Cc1ccc2nc(-c3ccc(NC(=O)CN4C(=O)NC(C)(c5ccc(OC(F)F)cc5)C4=O)cc3)sc2c1 (stereo unspecified)	NR3A LBD binder 35
COc1ccc(/C=C2\SC(=S)N(CCC(=O)NCCc3ccc(O)cc3)C2=O)cc1	NR3A LBD binder 15
CC(=O)NC(C)C(=O)N1CCCC1C(=O)N1CCCC1C(=O)NC(C)C(=O)NC1C(=O)NC(CC(C)C)C(=O)NC2CCCCNC(=O)CCC(C(=O)NC(Cc3ccc(O)cc3)C(=O)O)NC(=O)C3CCC(=O)OCC(NC(=O)C4CCCN4C(=O)C(Cc4c[nH]c5ccccc45)NC2=O)C(=O)NC(CC(=O)OC1C)C(=O)NC(Cc1c[nH]c2ccccc12)C(=O)N3 (stereo unspecified)	none (no result: GASC-1 inh, aDG glyco act, Hep lipid drop, NR3A LBD binder)
O=S1(=O)CCSC[C@@H](CNCc2ccco2)N1	none (no result: GASC-1 inh, aDG glyco act, Hep lipid drop, NR3A LBD binder)
CCCCCn1c(CN2CCN(c3cc(Cl)ccc3C)CC2)nc2c1c(=O)[nH]c(=O)n2C	NR3A LBD binder 24 (no result: Hep lipid drop)
CCOC(=O)C1(C)CCN1C(=O)c1ccc(OC)c(F)c1 (stereo unspecified)	none (no result: GASC-1 inh, Hep lipid drop, NR3A LBD binder)
Oc1ccccc1C=NNC(=S)Nc1ccc(F)cc1	NR3A LBD binder 14.3 (no result: GASC-1 inh, Hep lipid drop)
COC(=O)C(Cc1ccccc1)NC(=O)COc1ccc(C(C)(C)C)cc1 (stereo unspecified)	GASC-1 inh 61
CCCC(=O)Nc1ccc(-c2csc(N/N=C\c3ccncc3)n2)cc1	NR3A LBD binder 18
O=C(NCCC1=CCCCC1)C(=O)NCC(c1ccco1)N1CCN(c2ccc(F)cc2)CC1 (stereo unspecified)	NR3A LBD binder 10
COc1cc(OC)cc(C(=O)Nc2cccc(C(C)=O)c2)c1	none
CCOC(=O)C1=CCN(S(=O)(=O)c2ccccc2C)C1c1ccc(F)cc1 (stereo unspecified)	none (no result: GASC-1 inh, Hep lipid drop, NR3A LBD binder)
CCN(CC)S(=O)(=O)c1cc(C(=O)OCC(=O)Nc2cccc(Br)c2)ccc1F	NR3A LBD binder 18
O=C(NNC(=O)c1cc2cc(Br)ccc2oc1=O)c1ccc(O)cc1O	NR3A LBD binder 16.8
CCNC(=S)N/N=C/c1ccc(OCC(=O)Nc2ccc(OC)cc2)c(OC)c1	GC-B act 55
c1ccc(CNc2nc(-c3cccnc3)nc3ccccc23)cc1	none
COC(=O)C1=C(C)N(CCc2ccccc2)C(=O)/C1=C\c1ccco1	NR3A LBD binder 19
CC(C)Cc1ccc(C(C)C(=O)OCC(=O)c2c[nH]c3ccccc23)cc1 (stereo unspecified)	NR3A LBD binder 22.7
COc1ccccc1/C=C1\SC(=S)N(CCC(=O)NCCc2ccc(O)cc2)C1=O	none
COCCCNC(=O)C[C@H]1C[C@@]2(C(=O)OC)C(=C[C@H](C3CCCC3)O[C@@H]2C)N(Cc2ccc(Cl)cc2Cl)C1=O	none (no result: GASC-1 inh, aDG glyco act, Hep lipid drop, NR3A LBD binder)
CN(CCC(=O)c1ccccc1)CCC(=O)c1ccccc1	GC-A act 63
Cc1ccc(NC(=O)O/N=C/c2ccc(N(C)C)cc2)cc1	NR3A LBD binder 19
COc1ccc(-c2c(C)c3cc(O)ccc3oc2=O)cc1OC	NR3A LBD binder 42
C/C(=N\NC(=S)NCCc1ccccc1)c1ccc(O)cc1O	NR3A LBD binder 17.4
Cc1ccsc1C(=O)N1CCC1(C)C(=O)NCC(C)(C)C (stereo unspecified)	none (no result: GASC-1 inh, Hep lipid drop, NR3A LBD binder)
O=C(Nc1ccc(Br)cc1)c1cccc(S(=O)(=O)Nc2cnc3ccccc3c2)c1	NR3A LBD binder 41
C[C@@H]1CN([C@@H](C)CO)C(=O)Cc2cc(NC(=O)Nc3ccc(F)cc3)ccc2O[C@@H]1CN(C)Cc1ccc(Cl)c(Cl)c1	NR3A LBD binder 18 (no result: GASC-1 inh, Hep lipid drop)
COC(=O)[C@]12C[C@H](CC(=O)NCC34CC5CC(CC(C5)C3)C4)C(=O)N(CCC3=CCCCC3)C1=C[C@H](COCc1ccccc1)O[C@@H]2C	none (no result: GASC-1 inh, aDG glyco act, Hep lipid drop, NR3A LBD binder)
CCc1nc2c(OCCOc3ccc(F)cc3)cccn2c1N(C)C(=O)c1ccco1	none (no result: GASC-1 inh, Hep lipid drop, NR3A LBD binder)
CC[C@@H]1C(c2ccc(F)cc2)=NN(c2ccc(Br)cc2)[C@H]1C(=O)N1CCOC1=O	NR3A LBD binder 19 (no result: GASC-1 inh, Hep lipid drop)
CCn1c(SCc2c(F)cccc2F)nc2sc3c(c2c1=O)CCCC3	none (no result: GASC-1 inh, aDG glyco act, Hep lipid drop, NR3A LBD binder)
Cc1ccc(S(=O)(=O)N(C)CC(=O)NCCCc2ccccc2)cc1	none
CC1=C(C)CC(C(=O)Nc2cccc(Cl)c2)C(C(=O)O)C1 (stereo unspecified)	none
CC(=O)NCC(=O)NC1CCCc2c1cnn2-c1ccc(C(C)(C)C)cc1 (stereo unspecified)	none
Nc1nonc1-n1nnc(C(=O)N/N=C/c2ccccc2)c1CSc1ccccc1	NR3A LBD binder 35 (no result: Hep lipid drop)
O=C(CCc1ccccc1)N[C@H]1[C@H](O)CCC[C@@]12C(=O)N(Cc1ccccc1)c1ccc(-c3ccccc3)cc12	none (no result: GASC-1 inh, aDG glyco act, Hep lipid drop, NR3A LBD binder)
O=C(/C=C/c1cccs1)Nc1ccc(N2CCOCC2)c(S(=O)(=O)Nc2cc(Cl)ccc2Cl)c1	NR3A LBD binder 10
COCCCNc1nc(-c2ccc(Cl)cc2)nc2ccccc12	NR3A LBD binder 12
O=C(O)c1ccccc1C=NNc1ccc([N+](=O)[O-])cn1	none (no result: GASC-1 inh, Hep lipid drop)
CC1CCCN(C(=O)c2cc(S(=O)(=O)N3CCCCC3)c[nH]2)C1 (stereo unspecified)	none
CC(=O)c1cccc(NC(=O)C2CCCN2S(=O)(=O)c2cccs2)c1 (stereo unspecified)	none (no result: GASC-1 inh, Hep lipid drop, NR3A LBD binder)
Cc1cc(OCc2nnc(SCC(=O)OC3CCCCC3)o2)ccc1Cl	GC-A act 66 (no result: Hep lipid drop)
Cc1[nH]c2ccccc2c1/C=N/NC(=O)c1cc(-c2ccncc2)nc2ccccc12	none
O=[N+]([O-])c1ccc(Nc2ccccc2F)nc1	NR3A LBD binder 27
O=C(COc1ccc2ccccc2c1Br)NNC(=O)Nc1ccccc1	NR3A LBD binder 10 (no result: Hep lipid drop)
CC(=O)Nc1nc(COc2ccccc2)cs1	none
COc1ccc(NS(=O)(=O)c2ccc(N3CCCC3)c(NC(=S)Nc3cccc(C)c3C)c2)cc1	none
CCn1c(SCC(=O)NC2=NCCS2)nnc1C(C)NC(=O)c1ccc(Cl)cc1 (stereo unspecified)	none
CN(c1cccnc1)c1ccc(NC(=O)Cc2c[nH]c3ccccc23)cc1-c1ccc(C(C)(C)C)cc1	none (no result: GASC-1 inh, aDG glyco act, Hep lipid drop, NR3A LBD binder)

Screening results deposited in PubChem by several laboratories.
